Measured values collected from several papers.

SMILES | tested on | assay | system | setting | quantity | result
O=C(NC(=S)Nc1ccccc1O)c1cccs1 | Leishmania tropica | parasite growth, resazurin | – | promastigote | IC50 | 0.29 µM
O=C(NO)c1ccc(CNc2nc3cccc(-c4ccc5c(c4)OCO5)n3n2)cc1 | SF-268 | cell growth or viability, SRB | – | – | GI50 | 0.47 µM
CN(C)c1ccc(-c2c(C(N)=S)c(N)n(N)c(=O)c2C#N)cc1 | Saccharomyces cerevisiae | microbial growth, well diffusion | ATCC9763 | 500 µg/mL | inhibition zone | 14 mm
Nc1ccc(/C=C/C(=O)N2CCc3c(oc4c(-c5ccc(F)cc5)cc(-c5ccc(C(=O)N6CCC(F)(F)CC6)nn5)cc34)C2)cn1 | PANC-1 | cell growth or viability, CCK-8 | – | 72 h | IC50 | > 20 µM
C=CC(=O)Nc1cc(Nc2nccc(-c3cn(C)c4ccccc34)n2)c(OC)cc1N(C)CCN(C)C | PANC-1 | cell growth or viability, MTS | – | 72 h | IC50 | 7.14 µM
CC(=O)Oc1ccc(-c2c(C(N)=O)c(N)n(N)c(=O)c2C#N)cc1 | Saccharomyces cerevisiae | microbial growth, well diffusion | ATCC9763 | 500 µg/mL | inhibition zone | 9 mm
Nc1ccc(/C=C/C(=O)N2CCc3c(oc4c(-c5ccc(F)cc5)cc(-c5ccc(C(=O)N6C[C@@H]7[C@H](C6)C7(F)F)nn5)cc34)C2)cn1 | PANC-1 | cell growth or viability, CCK-8 | – | 72 h | IC50 | > 20 µM
CCCCCCCCCCCCCCCCOP(=O)([O-])OCC[N+](C)(C)C | Leishmania tropica | parasite growth, resazurin | – | promastigote | IC50 | 2.12 µM
C=CC(=O)NC1CCN(c2ncc3ncnc(Nc4ccc(Oc5ccc6c(c5)ncn6C)c(C)c4)c3n2)CC1 | PANC-1 | cell growth or viability | – | – | EC50 | 1.8 µM
O=C(NC(=S)Nc1ccccn1)c1ccco1 | Leishmania tropica | parasite growth, resazurin | – | promastigote | IC50 | 0.94 µM
CCOc1ccc(-c2c(Cc3ccc(OC)cc3)[nH]/c(=N/C(=O)C34CC5CC(CC(C5)C3)C4)n2C)cc1OC | Hepatitis B virus | viral replication, inhibitor | HePAD38 | – | IC50 | 10.9 µM
N#Cc1c(-c2ccc(Cl)cc2Cl)c(C(N)=S)c(N)n(N)c1=O | Saccharomyces cerevisiae | microbial growth, well diffusion | ATCC9763 | 500 µg/mL | inhibition zone | 11 mm
